Results of several laboratories.
Protocols differ between the studies behind these lines.
Target: NT-3 growth factor receptor (NTRK3, Homo sapiens, UniProt Q16288)

SMILES	observed	action	technique	tested at	endpoint	result
Cc1ccc(NC(=O)c2ccc(C)c(C(F)(F)F)c2)cc1C#Cc1nn(C2CCC(O)CC2)c2ncnc(N)c12 (stereo not shown)	cell-free assay	–	–	10 µM	remaining signal	17%
CN(C)c1ncnc(-c2ccc3nc(Nc4cc(CN5CCN(C(=O)CC(F)(F)F)CC5)ccn4)[nH]c3c2)c1Cl	cell-free assay	–	competition with immobilised ligand	1 µM	remaining binding	61%
O=C(Nc1cccc(F)c1)Nc1cccc(C(=O)Nc2ccc3[nH]ncc3c2)c1	enzyme activity	inhibitor	FRET	1 µM	inhibition	17%
Cc1ccc(Nc2nccc(N(C)c3ccc4c(C)n(C)nc4c3)n2)cc1S(N)(=O)=O	cell-free assay	–	–	0.5 µM	remaining signal	87.8%
N#CC1(c2ccccn2)CCN(Cc2cc(C(=O)N3CCCC3)c(=O)n3ccccc23)CC1	cell-free assay	–	competition with immobilised ligand	1 µM	remaining binding	100%
COc1cc2c(Nc3ccc(Br)cc3F)ncnc2cc1OCC1CCN(C)CC1	cell-free assay	–	–	0.5 µM	remaining signal	72.2%
CCCCN(CCCC)C(=O)CN1C[C@H](c2cc(OC)c3c(c2)OCO3)[C@@H](C(=O)O)[C@@H]1CC(C)(C)CCC	cell-free assay	–	competition with immobilised ligand	1 µM	remaining binding	50.5%
Cc1cc(NC(=O)c2cccc3cc(-c4cccc5[nH]nc(N)c45)ccc23)ccc1F	enzyme activity	inhibitor	–	0.1 µM	activity vs control	90%
C[C@@H]1CCN(C(=O)CC#N)C[C@@H]1N(C)c1ncnc2[nH]ccc12	cell-free assay	–	–	0.5 µM	remaining signal	90%
CC(C)(C)c1nc2c(s1)c1nc(N)ncc1c1ccc(NS(=O)(=O)c3c(F)cccc3F)c(F)c12	enzyme activity	inhibitor	radiometric	1 µM	remaining activity	82%
O=C(Nc1ccc(Cl)cc1)Nc1cccc(C(=O)Nc2ccc3[nH]ncc3c2)c1	enzyme activity	inhibitor	FRET	1 µM	inhibition	15.4%
N#CCCc1ccc2c(c1)-c1[nH]c3ccc([N+](=O)[O-])cc3c1CC(=O)N2	cell-free assay	–	–	0.5 µM	remaining signal	61.2%
O=C(Nc1cccc(C(=O)Nc2ccc3[nH]ncc3c2)c1)Nc1ccccc1F	enzyme activity	inhibitor	FRET	1 µM	inhibition	26.3%
C[C@@]1(Cc2ccc(C#N)cc2)C(=O)N(c2cc(Cl)cc(Cl)c2)c2ncc(C(=O)NC3(c4nc(C5CCC5)no4)CC3)n21	cell-free assay	–	competition with immobilised ligand	1 µM	remaining binding	100%
O=C(Nc1ccc(F)cc1)Nc1cccc(C(=O)Nc2ccc3[nH]ncc3c2)c1	enzyme activity	inhibitor	FRET	1 µM	inhibition	13%
CN(C(=O)c1ccccc1)c1cc(N(C)c2ccc3c(c2)CCc2ccc(C(=O)NCCN4CCOCC4)cc2C3=O)ccc1F	cell-free assay	–	competition with immobilised ligand	1 µM	remaining binding	90%
Cc1sc(C(=O)NC2COC2)cc1-n1cc(NC(=O)Nc2c(F)cccc2Cl)cn1	enzyme activity	inhibitor	–	10 µM	remaining activity	86%
O=C(Nc1cccc(Cl)c1)Nc1cccc(C(=O)Nc2ccc3[nH]ncc3c2)c1	enzyme activity	inhibitor	FRET	1 µM	inhibition	19.7%
Cc1noc([C@H]2C[C@@H](c3ccc(C(F)(F)F)cc3)CN(C(=O)N3CCS(=O)(=O)C3)C2)n1	cell-free assay	–	competition with immobilised ligand	1 µM	remaining binding	100%
O=C(Nc1ccc2[nH]ncc2c1)c1cccc(NC(=S)Nc2cc(C(F)(F)F)cc(C(F)(F)F)c2)c1	enzyme activity	inhibitor	FRET	1 µM	inhibition	11.8%
COCCOc1nc(-c2ccc(Cl)nc2)nc2c1CN(C(=O)c1ncn3ccccc13)CC2	cell-free assay	–	competition with immobilised ligand	0.1 µM	remaining binding	100%
O=C(Nc1cccc(C(=O)Nc2ccc3[nH]ncc3c2)c1)Nc1ccccc1Cl	enzyme activity	inhibitor	FRET	1 µM	inhibition	27.4%
Cc1c(C(=O)O)cc(-c2ccc(C3CCNCC3)cc2)c2ccc(-c3ccc(C(F)(F)F)cc3)cc12	cell-free assay	–	competition with immobilised ligand	1 µM	remaining binding	100%
Cc1ccc(C(=O)NCc2ccsc2)cc1C#Cc1cn(C(C)C)c2ncnc(N)c12	enzyme activity	inhibitor	–	1 µM	activity vs control	29%
O=C(Nc1ccc2[nH]ncc2c1)c1cccc(NC(=S)Nc2ccc(F)cc2F)c1	enzyme activity	inhibitor	FRET	1 µM	inhibition	12.5%
